# Laboratory results taken from ChEMBL document CHEMBL2331332 (J Med Chem, 2013).
# Calls of active or inactive are those of the source. The calls are words filed in the database; no cut-off is given here.
# Experiments:
# [1] = biological target: T1, Prostaglandin E synthase (Homo sapiens) (UniProt O14684); assay: Inhibition of microsomal PGES-1 (unknown origin) expressed in Escherichia coli using PGH2 as substrate assessed as inhibition of PGE2 formation at 10 uM by reversed phase HPLC analysis
# T1 sequence (whole entry): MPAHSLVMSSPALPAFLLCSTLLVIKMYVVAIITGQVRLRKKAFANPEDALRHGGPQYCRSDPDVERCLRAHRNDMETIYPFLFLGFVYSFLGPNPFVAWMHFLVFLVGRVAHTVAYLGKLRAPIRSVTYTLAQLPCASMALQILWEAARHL
# [2] = biological target: T1, Prostaglandin E synthase (Homo sapiens); assay: Competitive inhibition of full-length microsomal PGES-1 (unknown origin) expressed in Escherichia coli Rosetta(DE3) using PGH2 as substrate incubated for 5 mins prior to substrate addition relative to control in presence of increased substrate concentration
# [3] = biological target: T1, Prostaglandin E synthase (Homo sapiens); assay: Competitive inhibition of full-length microsomal PGES-1 (unknown origin) expressed in Escherichia coli Rosetta(DE3) using PGH2 as substrate incubated for 5 mins prior to substrate addition relative to control
# [4] = biological target: T2, Polyunsaturated fatty acid 5-lipoxygenase (Homo sapiens) (UniProt P09917); assay: Inhibition of 5-LOX-mediated LTB4 formation in human whole blood at 10 uM incubated for 20 mins prior to substrate addition measured after 0.5 hrs by EIA in presence of calcium ionophore A23187
# T2 sequence (whole entry): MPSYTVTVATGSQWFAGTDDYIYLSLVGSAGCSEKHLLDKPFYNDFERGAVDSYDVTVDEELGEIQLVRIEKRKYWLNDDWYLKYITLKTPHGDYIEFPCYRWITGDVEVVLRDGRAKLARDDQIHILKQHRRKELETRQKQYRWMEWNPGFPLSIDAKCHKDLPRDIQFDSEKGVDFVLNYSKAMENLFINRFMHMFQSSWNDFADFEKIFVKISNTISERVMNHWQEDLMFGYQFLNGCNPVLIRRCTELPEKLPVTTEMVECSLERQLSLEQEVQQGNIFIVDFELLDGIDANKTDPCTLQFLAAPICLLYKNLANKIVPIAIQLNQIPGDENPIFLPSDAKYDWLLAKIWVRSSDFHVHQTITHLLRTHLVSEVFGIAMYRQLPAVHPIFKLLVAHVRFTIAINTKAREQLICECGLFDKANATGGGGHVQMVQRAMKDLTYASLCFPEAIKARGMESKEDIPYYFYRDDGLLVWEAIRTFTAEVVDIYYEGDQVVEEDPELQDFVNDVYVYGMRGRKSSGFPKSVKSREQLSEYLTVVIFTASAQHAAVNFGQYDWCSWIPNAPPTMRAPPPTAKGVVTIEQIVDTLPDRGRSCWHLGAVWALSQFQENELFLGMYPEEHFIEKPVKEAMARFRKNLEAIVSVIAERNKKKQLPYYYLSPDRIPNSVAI
# Method in brief: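 Human whole blood was stimulated with calcium ionophore A23187 (final 20 μg/mL) for 0.5 h at 37 °C to induce LTB4 formation. Compounds were tested at 10 μM.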
# [5] = biological target: T1, Prostaglandin E synthase (Homo sapiens); assay: Competitive inhibition of full-length microsomal PGES-1 (unknown origin) expressed in Escherichia coli Rosetta(DE3) using PGH2 as substrate preincubated for 15 mins relative to control in presence of higher glutathione disulfide concentration
# Method in brief: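 This GSSG control repeated the cofactor competition setup, with added GSH replaced by GSSG at the same final mass-volume percentage. 2.5 mM GSH was always present, and PGH2 was 17 μM. Preincubation was 15 min at 4 °C. Zero inhibition was set from the GSH activity curve, and PGE2 was read by EIA. Mean ± SEM, n = 3.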
# Prostaglandin E synthase [6] = biological target: T3, Prostaglandin E synthase (Homo sapiens, UniProt O14684); assay: Inhibition of PGES-1 in human whole blood assessed as LPS-induced PGE2 formation incubated for 15 mins prior to LPS addition measured after 24 hrs by EIA
# T3 sequence (O14684 whole entry): T1 sequence (whole entry)
# Method in brief: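 Fresh heparinized blood came from healthy volunteers free of NSAIDs for at least 14 days. It was preincubated 15 min at 37 °C with compound or DMSO vehicle. LPS (final 100 μg/mL) was then added for 24 h at 37 °C. Plasma was obtained by centrifugation at 4 °C, and PGE2 was read by EIA.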
# Prostaglandin E synthase [7] = biological target: T3, Prostaglandin E synthase; assay: Inhibition of full-length microsomal PGES-1 (unknown origin) expressed in Escherichia coli Rosetta(DE3) using PGH2 as substrate assessed as inhibition of PGH2 conversion to PGE2 incubated 15 mins prior to substrate addition measured after 1 min by EIA
# Method in brief: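 Reactions used 2.5 mM cofactor and 17 μM PGH2 for 1 min at 4 °C, then were stopped, and PGE2 was quantified by EIA. IC50 came from dose-response curves. Mean ± SEM, n = 3.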
# [8] = biological target: T2, Polyunsaturated fatty acid 5-lipoxygenase (Homo sapiens); assay: Inhibition of 5-LOX (unknown origin) at 10 uM by human whole blood LTB4 assay
# [9] = system: Prostaglandin G/H synthase 2 (COX-2); assay: Inhibition of COX-2 (unknown origin)-mediated TMPD oxidation using PGG2 as substrate at 100 uM incubated 15 mins prior to substrate addition measured after 36 secs by spectrophotometric analysis; settings: Homo sapiens
# [10] = system: Prostaglandin G/H synthase 1 (COX-1); assay: Inhibition of COX-1 (unknown origin)-mediated TMPD oxidation using PGG2 as substrate at 100 uM incubated 15 mins prior to substrate addition measured after 36 secs by spectrophotometric analysis; settings: Homo sapiens
# [11] = biological target: T1, Prostaglandin E synthase (Homo sapiens); assay: Competitive inhibition of full-length microsomal PGES-1 (unknown origin) expressed in Escherichia coli Rosetta(DE3) using PGH2 as substrate preincubated for 15 mins relative to control in presence of 25 mM of cofactor GSH
# [12] = biological target: T1, Prostaglandin E synthase (Homo sapiens); assay: Competitive inhibition of full-length microsomal PGES-1 (unknown origin) expressed in Escherichia coli Rosetta(DE3) using PGH2 as substrate preincubated for 15 mins relative to control in presence of 2.5 mM of cofactor GSH
# [13] = biological target: T1, Prostaglandin E synthase (Homo sapiens); assay: Inhibition of full-length microsomal PGES-1 (unknown origin) expressed in Escherichia coli Rosetta(DE3) using PGH2 as substrate assessed as PGH2 conversion to PGE2 at 10 uM incubated 15 mins prior to substrate addition measured after 1 min by EIA
Structure (SMILES),inhibition [1],inhibition [2],inhibition [3],inhibition [4],inhibition [5],IC50 (Prostaglandin E synthase [6]),IC50 (Prostaglandin E synthase [7]),inhibition [8],inhibition [9],inhibition [10],inhibition [11],inhibition [12],inhibition [13]
Cc1ccc2oc(-c3cccc(NC(=O)c4ccccc4[N+](=O)[O-])c3)nc2c1,50%,–,–,–,–,–,–,–,–,–,–,–,–
O=C(O)CN1C(=O)/C(=C2/C(=O)N(CC(=O)O)c3ccccc32)SC1=S,–,0%,> 60%,< 1%,Active,3800 nM,1.8 nM,< 1%,14.7%,< 1%,< 15%,80%,–
CCOc1cc(/C=C2/C(=O)N(c3ccc(Cl)cc3)N=C2C)ccc1OCC(=O)O,–,–,–,–,–,–,–,–,–,–,–,–,10%

# Next, values leading:
inhibition [1],inhibition [2],inhibition [3],inhibition [4],inhibition [5],IC50 (Prostaglandin E synthase [6]),IC50 (Prostaglandin E synthase [7]),inhibition [8],inhibition [9],inhibition [10],inhibition [11],inhibition [12],inhibition [13],Structure (SMILES)
–,0%,> 60%,< 1%,Active,300 nM,4 nM,20%,< 1%,2.1%,< 15%,80%,–,COc1ccc(-c2nnc(SCC(=O)c3ccc4c(c3)Cc3ccccc3-4)nc2-c2ccc(OC)cc2)cc1
–,0%,> 60%,< 1%,Active,6500 nM,2 nM,< 1%,12.9%,< 1%,< 15%,80%,–,CCOC(=O)C1=C(C)N=c2s/c(=C\c3ccc(-c4ccc(Cl)c(C(=O)O)c4)o3)c(=O)n2C1c1ccccc1Cl (stereo not given)
